High-throughput results deposited in PubChem BioAssay by several laboratories.
An excerpt weighted towards active compounds, which were near 4.8% of everything screened.
UCH37 DUB inh: inhibitors of human UCH37 deubiquitinase, primary screen, biochemical, Ub-AMC cleavage, fluorescence; Ubiquitin carboxyl-terminal hydrolase isozyme L5 (Homo sapiens), Q9Y5K5; purified proteasome/UCH37; inhibition, % (concentration not given with the values); 0.33% of 330,000 active;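 active means mean inhibition over replicate wells above about 20%, limit read from the data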;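 further: 0% = compound-free wells with enzyme and 100% = wells lacking proteasome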
Target sequence (Q9Y5K5 whole entry, looked up): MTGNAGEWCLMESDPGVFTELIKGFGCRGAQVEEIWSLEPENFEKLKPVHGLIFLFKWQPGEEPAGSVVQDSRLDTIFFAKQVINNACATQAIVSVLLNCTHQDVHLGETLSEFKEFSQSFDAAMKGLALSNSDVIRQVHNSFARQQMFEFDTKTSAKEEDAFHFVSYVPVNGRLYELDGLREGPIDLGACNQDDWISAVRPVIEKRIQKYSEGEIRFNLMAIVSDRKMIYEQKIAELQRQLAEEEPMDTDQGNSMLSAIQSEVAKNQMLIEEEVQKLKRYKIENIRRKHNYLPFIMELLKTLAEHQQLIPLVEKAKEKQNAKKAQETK
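Assay system: Proteasome-bound UCH37. Buffer or medium: pH 7.4 Tris-HCl (50 mM) with ovalbumin, ATP-MgCl2, DTT. Incubation: 30 min preincubation with enzyme, 25 min cleavage at room temperature. Measured by: fluorescence, ex 355 nm, em 460 nm. Read-out basis: percent inhibition. Control set: wells without proteasome as full block, compound-free enzyme plus substrate as uninhibited.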
Calb FLC: C. albicans growth inhibition with fluconazole, primary screen, CaCi-2 strain, Alamar Blue fluorescence; C. albicans CaCi-2 + fluconazole, 48 h; growth inhibition, % (concentration not given with the values); 0.57% of 300,000 active; AID 1979, 2009;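 active means growth inhibition above about 58% in most replicates, limit read from the data, passing the limit was not always enough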;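 further: all wells also contain fluconazole at 8 µg/ml as a sub-toxic cotreatment; 0% = median of DMSO wells and 100% = median of geldanamycin control wells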
NALP1 yeast inh: NALP1 inflammasome inhibitors in reconstituted yeast, colorimetric, S. cerevisiae, triplicate retest. AID 2071, 2009. 0.61% of 280,000 active. S. cerevisiae NALP1/ASC/caspase-1 growth, X-gal OD620, 72 h. inhibition, % at 10 µM; in the data active means inhibition mostly above about 24%, no sharp cut-off; inactive means mostly below about 32%
ATG4B inh: ATG4B protease inhibitors, primary screen, biochemical, fluorescence, uHTS; Cysteine protease ATG4B (Homo sapiens), Q9Y4P1; ATG4B cleavage of LC3-PLA2, NBD-HPC fluorescence, 1 h; inhibition, % at 8.33 µM; 0.51% of 340,000 active; AID 504462, 2011; in the data active means inhibition above about 40%
NLRP3 yeast inh: NALP3 inflammasome inhibitors in reconstituted yeast, primary screen, luminescence, uHTS; inhibition, % at 10 µM; Yeast reconstituted NLRP3/ASC/caspase-1, beta-gal luminescence, 24 h; 0.39% of 330,000 active; AID 2825, 2010;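 active means inhibition of 50% or more; inactive means inhibition below 50%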;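 further: plate controls were induced DMSO wells for no effect and uninduced yeast grown without galactose for full effect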
ALR inh: inhibitors of human ALR sulfhydryl oxidase, primary screen, biochemical, H2O2 detection, HRP-luminol luminescence, single point; FAD-linked sulfhydryl oxidase ALR (Homo sapiens), P55789; purified ALR, DTT oxidation; inhibition, % (no concentration beside the values); 3.8% of 290,000 active;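 active means mean replicate inhibition above about 79%, with every replicate also reaching it, limit read from the data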
Target sequence (P55789 whole entry, looked up): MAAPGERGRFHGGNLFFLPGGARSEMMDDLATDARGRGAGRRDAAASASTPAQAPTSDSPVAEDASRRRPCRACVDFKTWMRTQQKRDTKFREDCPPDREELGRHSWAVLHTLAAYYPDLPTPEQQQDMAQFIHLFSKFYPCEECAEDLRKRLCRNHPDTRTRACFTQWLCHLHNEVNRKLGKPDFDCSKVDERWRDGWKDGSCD
* = called active by the depositor.

`O=C(NCCNC(=O)c1ccccn1)c1ccccc1` gave UCH37 DUB inh 2, Calb FLC 20, NALP1 yeast inh -3, ATG4B inh -13, NLRP3 yeast inh 11 and ALR inh 95*.
CCCCN=C1CC(C)(C)CC(=O)/C1=C(\O)CCC was read as UCH37 DUB inh 6.
Screening Cc1[nH][nH]c(=O)c1C(c1ccc(O)c(Br)c1)c1c(C)[nH][nH]c1=O returned UCH37 DUB inh 3, Calb FLC 7, NALP1 yeast inh -11, ATG4B inh 2, NLRP3 yeast inh -1 and ALR inh 70.
For COc1cc(C(=O)N/N=C(\C)c2ccc(NC(=O)Cc3ccccc3)cc2)ccc1O the results were Calb FLC -11, NALP1 yeast inh 14, ATG4B inh -9, NLRP3 yeast inh 3 and ALR inh 95*.
Screening CCCOC(=O)/C(C(N)=NCc1ccccc1)=C(\O)OCCC returned UCH37 DUB inh 3, Calb FLC 0, NALP1 yeast inh 32, ATG4B inh -1, NLRP3 yeast inh 6 and ALR inh -3.
For CCCn1nc([N+](=O)[O-])c(C(C#N)c2nc3ccccc3o2)c(Cl)c1=O (stereo not given) the results were UCH37 DUB inh 15, Calb FLC 22, NALP1 yeast inh -8, ATG4B inh 84* and NLRP3 yeast inh 28.
Screening CC(=O)c1ccc(NC(=O)c2ccc([N+](=O)[O-])o2)cc1 returned UCH37 DUB inh 10, Calb FLC 6, NALP1 yeast inh -2, ATG4B inh -2, NLRP3 yeast inh 16 and ALR inh -33.
Screening Cc1ccc(/C=N\Nc2nc3ccc(Cl)cc3[nH]2)o1 returned Calb FLC 1, NALP1 yeast inh -7, ATG4B inh -4, NLRP3 yeast inh 32 and ALR inh 95*.
Screening CC1(C)C2(C#N)C(N)=NC3(OCCO3)C12C#N (stereo not given) returned UCH37 DUB inh 3, Calb FLC -4, NALP1 yeast inh 4, ATG4B inh 5, NLRP3 yeast inh 12 and ALR inh 100*.
`Cc1ccc(-c2nnc(Nc3ccc(O)cc3)c3ccccc23)cc1S(=O)(=O)NCCO` gave UCH37 DUB inh 8, Calb FLC 5, NALP1 yeast inh 6, ATG4B inh -12, NLRP3 yeast inh 13 and ALR inh 97*.
Screening CCOC(=O)Cc1csc(NC(=O)CSc2nnc(-c3ccc(NS(=O)(=O)CC)cc3)o2)n1 returned UCH37 DUB inh -1, Calb FLC 85*, ATG4B inh -10, NLRP3 yeast inh 6 and ALR inh 98*.
Screening COc1cc(/C=N/N2C(=O)C3C4C=CC(CC4)C3C2=O)ccc1O (stereo not given) returned Calb FLC 6, NALP1 yeast inh -8, ATG4B inh 3, NLRP3 yeast inh -12 and ALR inh 90*.
CCn1cc(/C=C/c2cc[n+](C)cc2)c2ccccc21 was read as UCH37 DUB inh 20*, Calb FLC 94*, NALP1 yeast inh 12 and ATG4B inh -5.
COCCOC(=O)C1=C(C)NC2=C(C(=O)CCC2)C1c1ccc2c(c1)OCO2 (stereo not given) was read as UCH37 DUB inh -93, Calb FLC 4, NALP1 yeast inh 0, ATG4B inh -14, NLRP3 yeast inh 20 and ALR inh -3.
For CCN(CC)c1ccc(C2C(C(=O)OC)=C(C)NC(C)=C2C(=O)OC)cc1 the results were UCH37 DUB inh -46, Calb FLC -14, NALP1 yeast inh 5, ATG4B inh -8, NLRP3 yeast inh -1 and ALR inh 99*.
For Cc1ccc(C(=O)ON=C2CCSc3ccc(C)cc32)cc1 the results were UCH37 DUB inh -4.
For Fc1cccc(Cl)c1C=NNc1ccccn1 the results were UCH37 DUB inh 2.
For COc1ccc(CCn2c(N3CCOCC3)nc3c2c(=O)[nH]c(=O)n3C)cc1 the results were UCH37 DUB inh 3, Calb FLC -6, NALP1 yeast inh 19, ATG4B inh 9, NLRP3 yeast inh 3 and ALR inh 99*.
`CCOc1ccc(-c2nc(-c3cccs3)c(CC(=O)O)s2)cc1OC` gave UCH37 DUB inh -36, Calb FLC 33, NALP1 yeast inh -5, ATG4B inh 11, NLRP3 yeast inh 1 and ALR inh 89*.
OC[C@@H]1CC[C@@H](Cc2ccc(-c3ccccc3)cc2)O1 was read as UCH37 DUB inh 1 and ATG4B inh 0.
CCOC(=S)NC(=NS(=O)(=O)c1ccccc1)c1ccccc1 was read as UCH37 DUB inh 2.
CCCn1c(C)csc1=NC(=S)Nc1ccccc1 was read as UCH37 DUB inh 2.
Screening Cc1cccc(CNC(=O)c2ccc3c(c2)N(C)CCS3)c1 returned UCH37 DUB inh -46, Calb FLC -7, NALP1 yeast inh 2, ATG4B inh 21, NLRP3 yeast inh 21 and ALR inh 64.
Screening Cc1ccc(/C=C2\SC(=S)N(NS(=O)(=O)c3ccc(C)cc3)C2=O)cc1 returned UCH37 DUB inh 11, Calb FLC -1, NALP1 yeast inh -5, ATG4B inh 13, NLRP3 yeast inh 13 and ALR inh -1.
COc1ccc(C=NNC(=O)c2ccc(Br)cc2)c(OC)c1 was read as UCH37 DUB inh -5.
For NC(=O)NN=C1c2ccccc2-c2c(C(N)=O)cccc21 the results were UCH37 DUB inh 9.
`COC(=O)NCC(c1cccnc1)N1CCN(c2ccccc2)CC1` (stereo not given) gave UCH37 DUB inh 1, Calb FLC 8, NALP1 yeast inh 6, ATG4B inh -2, NLRP3 yeast inh 8 and ALR inh 89*.
For CC(C)C=NNC(=O)CCCCC(=O)NN=CC(C)C the results were UCH37 DUB inh 2.
`CNC(=S)NN=Cc1cn(Cc2ccc(C)cc2)c2ccccc12` gave UCH37 DUB inh 1.
For CCOC(=O)c1oc2cccc(O)c2c1CN(Cc1ccccc1)C(C)=O the results were UCH37 DUB inh -1, Calb FLC 5, NALP1 yeast inh 5, ATG4B inh -3, NLRP3 yeast inh 5 and ALR inh 85*.
`Oc1ccc(/C=N/N2CCOCC2)c(O)c1O` gave Calb FLC 26, NALP1 yeast inh -20, ATG4B inh -1, NLRP3 yeast inh 13 and ALR inh 98*.
